# Sampled rows, rich in hits. Any-hit rate of the full collection: about 1.8%.
# TCR-CD3 inh – inhibitors of human TCR-CD3 interaction; TAMRA-labeled TCR probe fluorescence, biochemical; inhibition, % at 9.4 µM; hit rate 0.37% among 360,000; in the data active = inhibition above about 19%;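 also: recombinant mutant TCR 2C K166C tagged with TAMRA read by polarization; 0% = receptor in buffer alone and 100% = receptor with positive control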
# Tn6 DDE FP – inhibitors of Tn6 peptide binding to human fibrin DD(E); P02675; inhibition, % at 8.3 µM; Fibrin DD(E) TRITC-Tn6 fluorescence polarization displacement; hit rate 0.21% among 370,000;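 active = inhibition above a per-campaign cutoff: mean of compounds within control limits plus 3 SD, cut at about 15% in these data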;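 also: 0% = median of all compound wells on the plate and 100% = blocking peptide control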
# HTRA1 inh – HTRA1 (human) protease inhibition; recombinant HTRA1, FP-rhodamine activity-based probe, fluorescence polarization; AID 504803; inhibition, % at 5.96 µM; Q92743; hit rate 0.5% among 340,000; in the data active = inhibition above about 36%;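 also: 0% = enzyme with DMSO and 100% = wells lacking enzyme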
# Tn7 DDE FP – DD(E)-Tn7 binding inhibition, primary FP screen | P02675 | FP displacement of FITC-Tn7 peptide from fibrin DD(E); 0% = median of compound wells per plate | inhibition, % at 8.3 µM | hit rate 0.13% among 370,000 | AID 720508;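 active = inhibition above the mean of compounds falling within the control limits plus 3 SD of them, cut at about 14% in these data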;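 also: 0% = plate median of compound wells and 100% = 10 µM Aha-Tn7 peptide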
#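 Also added: labelled Tn7 tracer, 0.1 µM; Assay system: human fibrin DD(E) protein; Amount: 2 µM fibrin DD(E); Schedule: 10 min compound pre-incubation, 3 h probe incubation at room temperature; Repeats: one replicate per compound; Read-out basis: percent inhibition; Measured by: fluorescence polarization of the labelled Tn7 tracer.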
# ABHD4 inh – inhibitors of mouse ABHD4; purified mABHD4, FP-Rh probe fluorescence polarization; Q8VD66; hit rate 0.54% among 370,000; inhibition, % at 8.92 µM;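 active = inhibition exceeding the mean over every tested compound plus 3 SD, cut at about 30% in these data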;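 also: 0% = plate median of compound wells and 100% = S159A mutant with DMSO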
# Target sequence (Q8VD66 whole entry, looked up): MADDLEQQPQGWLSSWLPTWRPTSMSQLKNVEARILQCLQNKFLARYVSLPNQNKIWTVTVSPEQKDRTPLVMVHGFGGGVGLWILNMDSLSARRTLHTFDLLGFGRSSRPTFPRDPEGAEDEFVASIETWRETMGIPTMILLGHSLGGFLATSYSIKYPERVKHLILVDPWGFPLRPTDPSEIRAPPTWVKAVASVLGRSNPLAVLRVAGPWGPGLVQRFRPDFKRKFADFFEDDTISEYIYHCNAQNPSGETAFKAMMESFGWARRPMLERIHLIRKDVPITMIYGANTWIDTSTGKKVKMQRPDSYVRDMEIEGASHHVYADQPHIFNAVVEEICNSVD
#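 Test system: mABHD4 protein | Buffer or medium: HEPES pH 7.0 buffer, 150 mM NaCl, 0.01% Pluronic F-127 | Probe or stimulus: FP-Rh fluorescent activity-based probe, added after compound pre-incubation | Timing: Pre-incubation 45 min, probe exposure 60 min, at 25 °C | Technique: Fluorescence polarization, excitation 525 nm, emission 598 nm, BODIPY TMR filters | Repeats: Single well per compound (singlicate)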
# SIAE inh – inhibitors of human sialic acid acetylesterase SIAE; Q9HAT2; SIAE FP-Rh probe binding, fluorescence polarization; inhibition, % at 9.66 µM; hit rate 0.69% among 370,000; AID 1053197;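 active = inhibition above a cutoff: mean of compounds within the control limits plus 3 SD of those, cut at about 17% in these data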;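 also: 0% = plate median of compound wells and 100% = probe without SIAE protein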
# SIAE inh conf – human SIAE inhibition, confirmation; shares compounds with SIAE inh; SIAE FP-Rh activity-based probe, fluorescence polarization; inhibition, % at 9.66 µM; hit rate 13% among 2,300; AID 1117263;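 active = mean inhibition of the replicates above the hit cutoff set in the primary screen, cut at about 17% in these data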;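 also: 0% = SIAE with DMSO and probe and 100% = probe without SIAE; inhibitors lower polarization as more probe stays unbound to SIAE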
# The depositor's hits bear a star; . = no result given.
SMILES,TCR-CD3 inh,Tn6 DDE FP,HTRA1 inh,Tn7 DDE FP,ABHD4 inh,SIAE inh,SIAE inh conf
C[C@H]1CN=C(N(C)C)N1CCCC1CCCCC1,0,12,6,-4,9,2,.
COc1ccc(CC2(CO)CCN(CC3=Cc4cc(Cl)ccc4OC3)CC2)cc1,-5,3,-37,-5,1,-6,.
Oc1ccc(Nc2nc(-c3cccs3)cs2)cc1,-3,2,23,7,-1,20*,6
COC(=O)[C@]12C[C@H](CC(=O)NCCc3ccccc3OC)C(=O)N(Cc3ccc(Cl)cc3Cl)C1=C[C@H](C1CCCC1)O[C@@H]2C,.,5,.,1,-1,-1,.
COc1ccc(-n2c(COc3cccc(C)c3)n[nH]c2=S)cc1,-2,-3,-2,1,-3,19*,-1
COc1ccc(/C=N/n2c(-c3ccccc3)n[nH]c2=S)cc1,4,2,4,1,5,22*,0
O=C(Nc1ccc(Br)c2ccccc12)c1ccc2ccccc2c1O,-2,2,19,-1,18,26*,-5
O=C(COC(=O)c1ccc2ccccc2c1)NCc1ccccc1,-2,0,4,0,-1,-2,.
COc1ccc(S[C@]2(C(=O)N3CCN(c4ncccn4)CC3)CC(=O)N(S(=O)(=O)c3ccc(F)cc3)[C@@H]2c2ccc(OC)cc2)cc1,.,1,.,-3,-7,-4,.
Cc1cc(=O)oc2cc(OCC(=O)N(C)C3CCS(=O)(=O)C3)c(Cl)cc12 (stereo not drawn),5,-2,10,-4,4,-5,.
CCOC(=O)c1c(C(=O)OCC)c(C)n(CCc2ccccc2)c1C,3,-6,1,9,0,31*,20*
COc1ccc(C2Nc3cccc4cccc(c34)N2)cc1,-1,-1,4,0,2,25*,11
CCCCCCN1CCN(C2CN(Cc3cn(Cc4ccc(C)cc4)nn3)S(=O)(=O)C2)CC1 (stereo not drawn),6,2,.,2,-4,-10,.
CC(=O)c1ccc(N2CCN(c3ccccc3O)CC2)c([N+](=O)[O-])c1,-9,-5,3,-2,9,31*,-2
O=C(C1CCCN1S(=O)(=O)c1ccc(Cl)s1)N1CCN(c2ccccc2)CC1 (stereo not drawn),.,3,.,-1,-1,1,.
OC(COc1ccc(CN2CCCCO2)cc1)CN1CCCCC1 (stereo not drawn),-9,-1,6,4,0,2,.
CCOc1ccc2oc(C(=O)N3CCN(c4ccccc4OCC)CC3)c(C)c2c1,3,11,-27,4,4,-4,.
Cc1ccc(S(=O)(=O)N2CCOC23CCN(S(=O)(=O)c2cccs2)CC3)cc1,-5,8,3,2,3,18*,4
Nc1ncnc2c1ncn2[C@@H]1O[C@H](C(=O)NS(=O)(=O)c2ccccc2[N+](=O)[O-])[C@@H](O)[C@H]1O,-6,2,.,4,-10,2,.
COC(=O)[C@H]1C[C@@H]1[C@H](NC(=O)[C@H]1C[C@@H]1[C@H](NC(=O)OCc1ccccc1)c1ccccc1)c1ccccc1,-2,-3,-24,-2,-14,20*,-3
CCOC(=O)c1c(OCC)[nH]c2c1cc(O)c1ccccc12,12,5,6,4,28,28*,16
Nc1cc(N)cc(-c2nc3ccccc3o2)c1,0,5,16,-1,24,25*,2
O=C(c1cc(Cl)ccc1F)N1CCCC(Nc2ccc3c(c2)OCCO3)C1 (stereo not drawn),2,4,0,3,2,17*,0
C=CCN1C(=O)[C@H](CC(=O)N2CCSCC2)[C@@]2(C(=O)OCC)CCCC=C12,.,-1,.,-8,-1,-1,.
Cn1c(CCNC(=O)c2ccccc2F)nnc1SCC(=O)Nc1nncs1,8,1,-3,1,4,-1,.
SMILES,TCR-CD3 inh,Tn6 DDE FP,HTRA1 inh,Tn7 DDE FP,ABHD4 inh,SIAE inh,SIAE inh conf
CCCn1c(SCC(=O)N2CCOCC2)nnc1-c1ccncc1,4,-4,-1,8,0,0,.
O=C(COC(=O)c1cccnc1)c1ccc(Cl)cc1,-4,4,-7,-3,2,18*,-4
COc1cccc(C(=O)OC(C)C(=O)Nc2ccc3c(c2)OCO3)c1 (stereo not drawn),4,-2,-1,1,6,19*,1
Cc1cc(NC(=O)c2ccc(NS(=O)(=O)c3ccc(C)c(C)c3)cc2)no1,.,8,.,-2,-4,-8,.
O=C(O)c1ccc(C#Cc2cccc(F)c2)cn1,.,-3,.,0,8,4,.
O=C(O)c1ccccc1NSc1ccccc1[N+](=O)[O-],2,-2,-8,-2,9,3,.
C/C(=N\OC(=O)Nc1ccc(Cl)cc1)c1ccc(F)c(F)c1,3,5,-39,8,-8,-13,.
CCn1cc(/C=N\NC(=O)c2ccc3c(c2)c(C)c(C)n3Cc2ccccc2)c(C)n1,0,3,-22,6,-17,1,.
COc1ccc(-n2c(Cc3cccn3C)nnc2SCC(=O)N2CCCC2)cc1,-12,-8,-10,3,0,18*,1
O=C(OCC(=O)c1c[nH]c2ccccc12)c1cccc([N+](=O)[O-])c1,-5,2,-23,-3,-11,21*,-2
CC1CC(C)CN(S(=O)(=O)c2ccc3c(c2)oc(=O)n3CC(=O)NCCCOC(C)C)C1 (stereo not drawn),8,-2,0,-5,1,18*,-3
COc1cccc(C=NN2CCCCCC2)c1OC,1,-1,8,2,8,21*,2
COC(=O)c1ccc(Oc2nc3c(c(=O)n(C)c(=O)n3C)n2CCC(C)C)cc1,2,3,5,-5,-3,28*,-3
CCN(CC)c1ccc(NC(=O)c2ccccn2)cc1S(=O)(=O)Nc1ccccc1OC,-2,-11,-37,-6,-18,-7,.
CCOC(=O)c1c(C)[nH]c(C(=O)NCCc2ccc(OC)c(OC)c2)c1C,3,-4,-4,4,1,22*,-2
COc1ccc(C(=O)OC(C)C(=O)NC2CCCCC2C)cc1S(=O)(=O)N1CCOCC1 (stereo not drawn),-5,-3,7,-1,6,-1,.
O=C(Nc1cc(Cl)ccc1N1CCOCC1)c1ccc(Br)o1,-2,1,-1,-2,-3,24*,1
COc1cc(OC)cc(C(=O)NC(=S)Nc2cccnc2)c1,-7,6,-7,2,-7,8,.
CC(C)Nc1nnc(SCC(=O)Nc2ccc3c(c2)C(=O)c2ccccc2C3=O)s1,7,-3,21,4,20,27*,-11
